PolyA inh = polyadenylation inhibitors in yeast reporter cells, primary screen, luminescence, S. cerevisiae. S. cerevisiae SKY197-pL101 polyadenylation reporter, beta-gal luminescence; efflux-impaired pdr1/pdr3 knockout yeast; score 100 = 6 SD above DMSO. activity score, % at 12 µM. hit rate 0.02% among 300,000. AID 1875, 2009;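 active means lowest replicate activity score at least 50, where 100 means six control SD above control mean; inconclusive means lowest score under 50 but half or more replicates reach 50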;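 further: yeast exposed to compound for 9 h at 30 °C; higher score means more reporter readthrough which indicates perturbed polyadenylation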
Calb FLC = C. albicans growth inhibition with fluconazole, primary screen, CaCi-2 strain, Alamar Blue fluorescence; hit rate 0.57% among 300,000; C. albicans CaCi-2 (fluconazole-resistant clinical isolate) + fluconazole, 48 h; growth inhibition, % (concentration not given with the values); AID 1979, 2009;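 active means growth inhibition above about 58% in most replicates, limit read from the data, passing the limit was not always enough; inconclusive means exactly half the replicates above a set limit; inactive means most replicates below a set limit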;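 further: all wells also contain fluconazole at 8 µg/ml as a sub-toxic cotreatment; 0% = median of DMSO wells and 100% = median of geldanamycin control wells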
CSC inhib = cancer stem cell viability inhibitors, primary screen, luminescence; cancer stem cell-like cells viability; inhibition, % at 7.5 µM; hit rate 1.1% among 300,000; AID 2717, 2010; in the data active means inhibition above about 75%; inconclusive means no clear call, values can overlap the other calls; tested in HMLE shEcad cells
Beta apoptosis = inhibitors of cytokine-induced beta cell apoptosis, primary screen, luminescence; INS-1E cytokine-induced death, ATP luminescence, 48 h; percent of positive-control rescue, neutral wells zero; protection from apoptosis, % (test concentration not listed); hit rate 0.8% among 300,000;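 active means Every replicate reaches about 75%, or at least half do and their mean reaches it too, limit read from the data; inconclusive means At least half of replicates reach the limit but their mean does not; inactive means Under half of replicates reach the limit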;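 further: 0% = cytokine-treated negative control wells and 100% = positive control rescue; higher means more ATP so stronger rescue from cytokine killing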
T cruzi repl = inhibitors of intracellular T. cruzi growth, primary screen, luminescence, NIH3T3 host cells; T. cruzi beta-gal in NIH3T3, 90 h; inhibition, % (test concentration not listed); hit rate 1.4% among 300,000; AID 1885, 2009;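 active means mean inhibition across valid replicates above about 55%, limit read from the data; inconclusive means mean below that limit but half or more replicates reach it; inactive means mean below it, under half of replicates reach it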;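 further: signal also drops with host cell toxicity which is not excluded here; 0% = plate median of DMSO wells and 100% = zero luminescence signal; higher percent means less beta-gal luminescence so fewer parasites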
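System: Mouse NIH/3T3 fibroblasts infected with β-gal-expressing T. cruzi Tulahuen C4 | Quantity: NIH/3T3 cells, 5,000 per well | Reagent: 5000 reporter trypomastigotes per well | Dosing: Compound pinned at 50 nL/well, DMSO | Schedule: 3 h host attachment, then at least 90 h co-culture | Detection: GalScreen luminescence, 60 min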
HIF act = HIF pathway transcriptional activators, primary screen, cell-based, U2OS HRE-luciferase, luminescence; U2OS HRE-luciferase reporter; normalized: DMSO 0%, desferrioxamine 100%; activation, % at 7.5 µM (by protocol); hit rate 0.32% among 300,000; AID 1910, 2009;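 active means mean activation of at least 10% of the iron chelator positive control signal, with at least half of replicates also reaching 10%; inconclusive means mean and replicate majority disagree about reaching 10%; inactive means mean and most replicates under 10%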
Numbers without * were called inactive; ? = inconclusive; · = no result given. Only some compounds are listed: those with a hit (about 3.1% of all), similar ones and a draw of the others.

SMILES | PolyA inh | Calb FLC | CSC inhib | Beta apoptosis | T cruzi repl | HIF act
CC(C)(C)Nc1nc(Nc2ccc([N+](=O)[O-])cc2)nc(NC(C)(C)C)n1 | 10.2 | 3.5 | 17.4 | · | 16.6 | -2.3
CSc1ccc(NC(=O)Nc2cccn(Cc3ccccc3F)c2=O)cc1 | -14.1 | -4.2 | 6.4 | 2.3 | 58.6* | 2.1
COc1ccc(NC(=O)c2c(C)nn(Cc3ccccc3)c2C)cc1S(=O)(=O)N(C)C | -11.6 | -6.5 | -0.6 | 2.0 | 14.2 | 0.2
O=C(NCc1ccccc1)C1=C[C@H](c2csc3ccccc23)C[C@H](OCc2ccc(CO)cc2)O1 | -6.8 | -6.6 | 14.0 | 23.6 | 41.9 | -0.3
O=C(CCl)N1c2ccccc2SCC1c1ccccc1 (stereo unspecified) | -23.0 | 81.8* | -7.1 | -10.5 | ? | -0.3
O=C(O)c1ccc(SCc2cnc(Cl)s2)cc1 | 61.3* | 13.0 | -17.2 | -6.0 | -10.4 | -0.1
O=C(NCc1cc([N+](=O)[O-])ccc1O)c1cccnc1Sc1ccc(Cl)cc1 | -4.6 | ? | 9.8 | 9.5 | -29.1 | 0.3
COc1ccccc1N1CCN(C(=O)c2cc3cc(Cl)ccc3[nH]2)CC1 | 0.0 | 114.4* | 59.3 | -0.1 | -9.9 | -0.5
COc1ccc(C(CNC(=O)c2cccc(S(=O)(=O)NCc3ccccc3)c2)N2CCOCC2)cc1 (stereo unspecified) | 14.6 | -1.0 | · | 1.3 | 7.9 | -0.1
COc1ccc(N(CCCN2C(=O)c3cccc4cccc(c34)C2=O)C(=O)c2ccncc2)cc1 | -0.7 | -4.3 | 11.4 | -0.8 | 55.4* | 0.1
COc1cccc(-n2c(SCC(=O)Nc3sc4c(c3C(N)=O)CCC4)nc3ccccc3c2=O)c1 | -10.6 | -11.3 | -2.8 | -2.2 | 59.5* | -0.2
CC(/C=C1\SC(=S)N(c2ccc(C(=O)O)cc2)C1=O)=C\c1ccccc1 | -9.4 | 19.9 | 75.8* | 4.0 | 8.4 | 2.1
CCOc1cc(/C=C/C(=O)N(CC)CC(=O)NCc2cccs2)cc(Cl)c1OC | 7.8 | 0.6 | -11.1 | 1.0 | 6.8 | 0.3
NNC(=S)Nc1cccc(Cl)c1 | 4.6 | 92.1* | -13.6 | -0.4 | 2.5 | -0.2
Cc1cccc(N/N=C/c2ccccc2O)c1 | -11.0 | -38.3 | 94.1* | -1.4 | 7.9 | 1.2
CC1CCC(C(C)C)C(OC(=O)CSc2nnc(N)s2)C1 (stereo unspecified) | 2.2 | 3.3 | 9.5 | -6.0 | -0.9 | -0.2
CCOc1cc(NCc2ccccc2)c2ncn(C(C)C)c2c1 | · | · | · | -4.7 | · | ·
Cc1nn2c(NCc3ccccn3)cc(C(C)(C)C)nc2c1-c1ccccc1 | -55.0 | 7.4 | 14.3 | 24.3 | 56.7* | -0.5
Cc1ccc(NC(=S)/N=C(\N)Nc2nc(C)c3cc(C)c(C)cc3n2)cc1C | 7.7 | -8.4 | 0.4 | 0.4 | 60.5* | -0.7
COc1ccc(-c2cc(=O)oc3cc(OC(C)C(=O)NCc4ccccn4)ccc23)cc1 (stereo unspecified) | 5.4 | 14.6 | -4.2 | -1.9 | 3.9 | -0.5
C/C(=N\NC(=O)c1c(Cl)c(C)nn1C)c1cccc(NC(=O)C2CCCC2)c1 | -11.0 | 8.6 | -8.5 | · | 1.2 | -0.3
CCOc1ccccc1NC(=O)CSc1ncnc2c1oc1ccccc12 | -11.1 | -5.0 | 5.3 | 7.3 | 16.1 | 69.0*
COc1ccc(C(CC(=O)O)NC(=O)COc2cc(C)ccc2C)cc1OC (stereo unspecified) | 10.1 | -10.8 | 15.0 | -3.2 | -6.3 | 0.1
CCOC(=O)N1CCN(S(=O)(=O)c2ccc(C(=O)N(CCCN(C)C)c3nc4cc(OC)ccc4s3)cc2)CC1 | 7.3 | 15.6 | -2.5 | · | 68.4* | -54.7
O=[N+]([O-])c1cccc(S(=O)(=O)N2CCC(c3nc(-c4ccncc4)no3)CC2)c1 | -14.5 | -2.4 | 6.8 | -5.2 | 60.6* | -0.1
SMILES | PolyA inh | Calb FLC | CSC inhib | Beta apoptosis | T cruzi repl | HIF act
Cc1ccc2occ(/C=N/NC(=O)c3ccc(Cl)cc3)c(=O)c2c1 | 6.7 | -14.9 | -3.2 | -2.2 | 2.6 | 0.3
Cc1ccc(C(=O)NCc2ccco2)cc1S(=O)(=O)Nc1cccc(Cl)c1 | -9.2 | 113.1* | 7.6 | -4.0 | 2.9 | 0.4
Cc1onc(-c2ccccc2)c1C(O)c1ccc(F)cc1 (stereo unspecified) | -24.2 | -17.6 | -2.7 | -5.0 | -3.9 | 1.8
Cc1ccc(C(=O)OCCc2sc[n+](Cc3ccccc3)c2C)cc1 | 19.3 | -23.2 | 2.3 | -0.6 | 5.1 | -0.5
O=C(Cc1ccccc1)Nc1ccc(C(=O)NCC2COc3ccccc3O2)cc1 (stereo unspecified) | -7.8 | 14.8 | -5.5 | 16.5 | 4.2 | -0.2
CNC(=O)COC(=O)c1ccccc1Nc1ccccc1 | 2.0 | -3.6 | · | -3.7 | -17.7 | 0.2
CC(C)(C)c1ccc(C(=O)N2CCN(CCNC(=O)C(=O)NCc3ccc(Cl)cc3)CC2)cc1 | -1.1 | · | 25.5 | 5.0 | 65.8* | 0.5
COc1cccc(C(=O)OCCN2CCOCC2)c1 | 13.1 | 2.2 | -14.4 | 0.4 | -7.0 | -0.1
CO/N=C(/CN1CCCCC1)c1ccc(Cl)cc1 | -5.3 | 2.4 | -14.3 | -2.4 | -9.7 | -0.9
CN1/C(=C\C(=O)c2ccco2)C(C)(C)c2ccccc21 | -54.2 | -0.1 | 36.1 | 99.3* | 31.1 | ·
CC1CC(C)CN(S(=O)(=O)c2ccc3oc(=O)ccc3c2)C1 (stereo unspecified) | 4.3 | 5.8 | -16.4 | -0.5 | -6.9 | -0.2
Cc1ncc(CN2CCCC(CCC(=O)NCc3ccc(F)c(F)c3)C2)s1 (stereo unspecified) | 10.6 | -4.3 | -0.6 | -5.2 | 61.3* | 0.1
OC(COCC(F)(F)C(F)(F)C(F)(F)C(F)F)Cn1c2ccc(Cl)cc2c2cc(Cl)ccc21 (stereo unspecified) | -11.7 | -1.2 | 115.6* | · | 51.4 | -0.3
NS(=O)(=O)c1ccc(CNC(=S)NCc2ccc(F)cc2)cc1 | -5.7 | -6.2 | -6.3 | -3.1 | 4.2 | -0.2
CC(c1ccco1)N(C(=O)c1cccc(Br)c1)c1ccccn1 (stereo unspecified) | -5.7 | 1.1 | 6.1 | 3.3 | 9.3 | 0.9
Cc1occc1C(=O)/C(C#N)=C/c1ccc(O)c(Br)c1 | -6.4 | 1.5 | 8.3 | -6.1 | 2.5 | -0.6
CSc1nc(C)cc(OCC(=O)N/N=C/c2ccccc2O)n1 | 8.5 | 7.8 | 89.4* | 65.4 | -9.2 | 3.1
COC(=O)[C@H]1[C@H]2C[C@@H]3c4[nH]c5cc(OC)ccc5c4CCN3C[C@H]2C[C@@H](OC(=O)c2ccc(N)cc2)[C@@H]1OC | 13.9 | 3.0 | -4.9 | 5.7 | 57.9* | -0.7
O=C(Cc1nc2ccccc2[nH]1)c1ccc(Br)cc1 | -10.2 | -3.0 | 21.0 | 2.0 | 38.4 | 3.4
COc1ccc(-c2sc3ccccc3c2/C=C/c2ccc(N)cc2)cc1 | · | · | 96.8* | 0.2 | · | ·
O=C(c1cc2ccccc2o1)N(Cc1nnc(-c2ccccc2Cl)o1)C1CC1 | -2.7 | · | -4.2 | -2.5 | 18.8 | -0.2
O=C(O)c1cccc(NC(=S)NC(NC(=O)c2cccc([N+](=O)[O-])c2)C(Cl)(Cl)Cl)c1 (stereo unspecified) | 17.0 | -13.1 | -3.2 | 10.0 | 37.3 | 0.0

Assay outcomes deposited in PubChem BioAssay by Broad Institute.
